From ChEMBL document CHEMBL2157975 (Bioorg Med Chem Lett, 2012) come the findings set out here.

The nature of series [1]: Drug degradation in aqueous acetonitrile solution assessed as ester bond hydrolysis. The following applies: buffer. The series is classed as physicochemical.
Series [2] concerns the target Kappa-type opioid receptor (Homo sapiens) (UniProt P41145). The series can be described thus: Binding affinity to kappa-opioid receptor at 10 uM.
Series [3] is described as follows: Binding affinity to benzodiazepinone receptor at 10 uM.
Series [4] in a line: Metabolic stability in plasma. The series is classed as ADME, cell-free.
The subject of series [5] is Hepatocyte. Put plainly: Cytotoxicity against human hepatocytes. Format: cell-based.
Series [6] is described as follows: Metabolic stability in mouse hepatic microsomes assessed as compound remaining at 60 mins. Format: ADME. The following applies: liver microsomes, read-out: Stability. Summed up:
(§1)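 Test compound incubated with liver microsomes, human or mouse according to the line (the text also calls these liver homogenates). Read-out was the percentage of parent compound remaining after 60 min.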
For orientation: Liver microsomes are a subcellular fraction often used to study metabolism.

The nature of series [7]: Metabolic stability in human hepatic microsomes assessed as compound remaining at 60 mins. The series is classed as ADME. The following applies: liver microsomes, read-out: Stability. In a few lines:
as §1

In series [8] the test system is Plasma. The series can be described thus: Plasma protein binding in mouse. The series is classed as ADME, cell-free.
Series [9] concerns the target T1, Apelin receptor (Homo sapiens) (UniProt P35414).
T1 sequence (whole entry): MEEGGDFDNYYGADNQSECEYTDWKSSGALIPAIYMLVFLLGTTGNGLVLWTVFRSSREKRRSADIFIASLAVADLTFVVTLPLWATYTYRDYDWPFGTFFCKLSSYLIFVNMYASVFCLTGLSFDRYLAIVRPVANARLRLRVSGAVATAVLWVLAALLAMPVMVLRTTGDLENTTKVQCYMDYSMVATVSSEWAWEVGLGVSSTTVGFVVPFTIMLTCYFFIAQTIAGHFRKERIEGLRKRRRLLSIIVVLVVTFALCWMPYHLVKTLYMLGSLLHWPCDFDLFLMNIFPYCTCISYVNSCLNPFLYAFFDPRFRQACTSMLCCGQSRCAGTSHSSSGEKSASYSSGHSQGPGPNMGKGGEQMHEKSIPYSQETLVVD
The series can be described thus: Antagonist activity at APJ receptor assessed as inhibition of apelin13-induced cAMP accumulation. The series is classed as functional. Background: cAMP levels reflect the balance of adenylyl cyclase and phosphodiesterase activity.

The target of series [10] is T2, Type-1 angiotensin II receptor (Homo sapiens, UniProt P30556).
T2 sequence (P30556 whole entry): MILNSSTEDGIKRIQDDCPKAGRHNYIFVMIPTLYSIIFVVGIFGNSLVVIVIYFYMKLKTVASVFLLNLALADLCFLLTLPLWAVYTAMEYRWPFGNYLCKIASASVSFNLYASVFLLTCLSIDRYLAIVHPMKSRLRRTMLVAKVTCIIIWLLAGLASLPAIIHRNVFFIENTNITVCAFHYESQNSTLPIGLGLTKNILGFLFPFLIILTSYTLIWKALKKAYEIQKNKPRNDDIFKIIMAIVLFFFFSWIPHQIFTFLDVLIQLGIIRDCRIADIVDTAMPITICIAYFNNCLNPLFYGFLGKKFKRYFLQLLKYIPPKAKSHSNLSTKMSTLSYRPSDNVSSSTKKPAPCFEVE
Put plainly: Inhibition of AT1 receptor.

The nature of series [11]: Selectivity ratio of IC50 for AT1 receptor to IC50 for APJ receptor (unknown receptor).
Series [12] has as its target T3, Apelin receptor (Homo sapiens, UniProt P35414).
T3 sequence (P35414 whole entry): T1 sequence (whole entry)
Put plainly: Antagonist activity at APJ receptor expressed in CHOK1 cells assessed as inhibition of apelin13-induced beta-arrestin recruitment after 90 mins by luminescence assay. The series is classed as functional, cell-based, CHO-K1.

Kappa-type opioid receptor (Homo sapiens), sequence (P41145 whole entry): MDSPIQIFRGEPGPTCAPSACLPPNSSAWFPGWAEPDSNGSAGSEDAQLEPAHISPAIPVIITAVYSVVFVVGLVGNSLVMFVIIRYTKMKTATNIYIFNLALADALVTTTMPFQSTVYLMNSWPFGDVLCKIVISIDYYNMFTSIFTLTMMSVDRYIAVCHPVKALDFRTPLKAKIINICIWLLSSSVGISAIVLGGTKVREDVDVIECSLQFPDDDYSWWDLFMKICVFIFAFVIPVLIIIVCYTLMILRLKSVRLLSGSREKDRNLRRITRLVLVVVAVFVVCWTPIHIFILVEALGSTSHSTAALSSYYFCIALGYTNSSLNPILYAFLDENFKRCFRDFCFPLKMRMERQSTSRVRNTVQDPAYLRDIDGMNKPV

On to `Cc1ccnc(SCc2cc(=O)c(OC(=O)c3ccc(Cl)c([N+](=O)[O-])c3)co2)n1`, for which, in [1], the Drug degradation entry is given as “Active”.

Turning to `O=C(Oc1coc(CSc2ncccn2)cc1=O)c1ccc([N+](=O)[O-])cc1`, the Activity is below 50% in series [2], below 70% in series [3] and above 50 µM in series [5]. In series [4], the Stability came out at 42.2%. Besides, the remaining at 1 h is 4.9% in [6] and 4.2% in [7]. Also, the PPB in [8] is 99.1%. For the same compound, in series [9], the inhibition entry is “Dose-dependent effect”. Also, in [10], the IC50 (commonly the midpoint of a concentration-inhibition curve) was above 79 µM.

With `N#Cc1ccc(C(=O)Oc2coc(CSc3ncccn3)cc2=O)cc1`, the Ratio IC50 in series [11] is above 12. In addition, the IC50 in [10] is above 79 µM; in series [12], 6.59 µM.

Consider `O=C(Oc1coc(CSc2ccc(OC(F)(F)F)cc2)cc1=O)c1ccc(Cl)c([N+](=O)[O-])c1`, for which, in [11], the Ratio IC50 is above 3. Further, the IC50 in series [10] was above 79 µM; in [12], 24 µM.

Turning to `COc1ccc(SCc2cc(=O)c(OC(=O)c3ccc(Cl)c([N+](=O)[O-])c3)co2)cc1`, the Ratio IC50 in series [11] was above 9. Further, the values for the IC50 in [10] and in series [12] were above 79 µM and 8.27 µM, respectively.

Consider `Cc1ccnc(S(=O)(=O)Cc2cc(=O)c(OC(=O)c3ccc(Cl)c([N+](=O)[O-])c3)co2)n1`, for which the Ratio IC50 in series [11] was above 25. Further, the IC50 is above 79 µM in [10] and 3.21 µM in series [12].

Take `O=C(Oc1coc(CSc2ccc(Cl)cc2)cc1=O)c1ccc(Cl)c([N+](=O)[O-])c1`: the Ratio IC50 in series [11] is above 17. In addition, the IC50 was above 79 µM in [10] and 4.53 µM in series [12].
